Data taken from ChEMBL document CHEMBL1124035, “1-Amino-substituted 4-methyl-5H-pyrido[4,3-b]indoles (gamma-carbolines) as tricyclic analogues of ellipticines: a new class of antineoplastic agents” (1988).

Assays:
[1] = test system: Calf thymus DNA; experiment: Apparent DNA affinity constant; assay type: nucleic-acid assay; settings: Bos taurus
How it was run: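 Apparent DNA affinity constant was measured by competition with ethidium bromide. Buffer was 20 mM Na2HPO4/NaH2PO4, 0.1 M NaCl, 1 mM EDTA, pH 7.4, with calf thymus DNA at 10 μg/mL. Values are given in 10^6 M⁻¹.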

[2] = test system: L1210; experiment: Ability to reduce the cell count to 50% in L1210 culture cells; assay type: functional; settings: Mus musculus, read-out: ID50 (the source's name)
How it was run: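 L1210 cells in exponential growth in RPMI 1640 with 2 mM glutamine, penicillin/streptomycin and 10% FCS, 37 °C, 5% CO2. Drugs dissolved in distilled water were added to cells at 0.8 × 10^5 cells/mL for 48 h, then cells were counted. ID50 is the concentration halving cell proliferation versus controls, from regression of dose-response data; mean of two independent experiments.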

[3] = test system: Mus musculus; experiment: Antitumor activity against P388 leukemia in mice at a dose of 10 mg/kg administered intraperitoneally for 5 days; assay type: functional; settings: route intraperitoneal
How it was run: (§1)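 CDF1 hybrid male or female mice, 10 per group, were inoculated ip with 10^6 viable P388 cells on day 0. Drugs in distilled water were given ip (0.1 mL/10 g body weight) daily D1-5. Vehicle, 5-fluorouracil and BD 84 were given the same way. T/C = median survival day of treated / controls × 100; T/C > 128% was significant; cures counted at D60.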

[4] = test system: Mus musculus; experiment: Antitumor activity against P388 leukemia in mice at a dose of 2.5 mg/kg administered intraperitoneally for 5 days; assay type: functional; settings: route intraperitoneal; how it was run: as §1
[5] = test system: Mus musculus; experiment: Antitumor activity against P388 leukemia in mice at a dose of 20 mg/kg administered intraperitoneally for 5 days; Nontoxic at this dose; assay type: functional; settings: route intraperitoneal
How it was run: (§2)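 CDF1 hybrid male or female mice, 10 per group, were inoculated ip on day 0 with 10^6 viable P388 leukemia cells. Drug in distilled water was given ip (0.1 mL/10 g body weight) daily on days 1-5, with vehicle, 5-fluorouracil and BD 84 controls given the same way. T/C = median survival of treated/controls × 100; T/C > 128% counted as significant.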

[6] = test system: Mus musculus; experiment: Antitumor activity against P388 leukemia in mice at a dose of 5 mg/kg administered intraperitoneally for 5 days; assay type: functional; settings: route intraperitoneal; how it was run: as §2
[7] = test system: Mus musculus; experiment: Antitumor activity against P388 leukemia in mice at a dose of 0.5 mg/kg administered intraperitoneally for 5 days; assay type: functional; settings: route intraperitoneal; how it was run: as §1
[8] = test system: Mus musculus; experiment: Antitumor activity against P388 leukemia in mice at a dose of 1 mg/kg administered intraperitoneally for 5 days; assay type: functional; settings: route intraperitoneal; how it was run: as §1
[9] = test system: Mus musculus; experiment: Antitumor activity against P388 leukemia in mice at a dose of 16 mg/kg administered intraperitoneally for 5 days; assay type: functional; settings: route intraperitoneal; how it was run: as §1
[10] = test system: Mus musculus; experiment: Antitumor activity against P388 leukemia in mice at a dose of 2 mg/kg administered intraperitoneally for 5 days; assay type: functional; settings: route intraperitoneal; how it was run: as §1
[11] = test system: Mus musculus; experiment: Antitumor activity against P388 leukemia in mice at a dose of 24 mg/kg administered intraperitoneally for 5 days; assay type: functional; settings: route intraperitoneal; how it was run: as §2
[12] = test system: Mus musculus; experiment: Antitumor activity against P388 leukemia in mice at a dose of 4 mg/kg administered intraperitoneally; assay type: functional; settings: route intraperitoneal
[13] = test system: Mus musculus; experiment: Antitumor activity against P388 leukemia in mice at a dose of 8 mg/kg administered intraperitoneally for 5 days; assay type: functional; settings: route intraperitoneal; how it was run: as §2

Row | Compound | K aff [1] | IC50 [2] | T/C [3] | T/C [4] | T/C [5] | T/C [6] | T/C [7] | T/C [8] | T/C [9] | T/C [10] | T/C [11] | T/C [12] | T/C [13]
1 | CN(C)CCCNc1nccc2c1c1cc(O)ccc1n2C | 120000 M⁻¹ | 190 nM | 169% | 137% | 173% | 145% |  |  |  |  |  |  | 
2 | CCN(CC)CCCNc1nccc2c(C)c3[nH]c4ccc(OC)cc4c3c(C)c12 [RETELLIPTINE] | 700000 M⁻¹ | 100 nM |  |  |  |  | 171% | 178% | 283% | 188% | 113% | 245% | 273%
